# Test results taken from ChEMBL document CHEMBL1153637, “Identification and optimisation of a novel series of pyrimidine based cyclooxygenase-2 (COX-2) inhibitors. Utilisation of a biotransformation approach” (Bioorg Med Chem Lett, 2009).
# Calls of active or inactive are those of the source. The calls are words filed in the database; no cut-off is given here.
# Legend:
# [1] = molecular target: T1, Prostaglandin G/H synthase 2 (Homo sapiens, UniProt P35354); experiment: Inhibition of human COX2 expressed in african green monkey COS cells assessed as inhibition of arachidonic acid-stimulated PGE2 production by enzyme immunoassay; assay type: cell-based
# T1 sequence (P35354 whole entry): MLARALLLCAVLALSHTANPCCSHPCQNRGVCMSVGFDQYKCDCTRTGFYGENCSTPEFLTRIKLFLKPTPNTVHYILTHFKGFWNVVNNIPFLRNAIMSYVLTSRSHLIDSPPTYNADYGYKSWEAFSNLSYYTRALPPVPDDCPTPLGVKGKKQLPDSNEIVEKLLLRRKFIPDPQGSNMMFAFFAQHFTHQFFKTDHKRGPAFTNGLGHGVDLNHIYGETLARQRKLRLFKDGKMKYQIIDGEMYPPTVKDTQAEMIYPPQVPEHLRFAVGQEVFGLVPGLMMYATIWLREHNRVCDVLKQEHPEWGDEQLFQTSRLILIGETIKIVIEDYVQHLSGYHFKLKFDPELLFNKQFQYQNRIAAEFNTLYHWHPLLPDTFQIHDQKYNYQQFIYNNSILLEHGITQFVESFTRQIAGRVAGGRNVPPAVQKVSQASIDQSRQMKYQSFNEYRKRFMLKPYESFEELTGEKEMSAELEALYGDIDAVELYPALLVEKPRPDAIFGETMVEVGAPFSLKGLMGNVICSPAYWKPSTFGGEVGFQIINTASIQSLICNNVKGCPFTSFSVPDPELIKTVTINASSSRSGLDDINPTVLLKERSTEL
# [2] = species on record: Homo sapiens; experiment: Selectivity ratio of IC50 for human COX1 to IC50 for human COX2
# In short: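 Ratio of the COX-1 IC50 to the COX-2 IC50. Both IC50s are for inhibition of PGE2 production by COS cells stably expressing human COX-1 or human COX-2, after stimulation with arachidonic acid.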
# [3] = molecular target: T2, Prostaglandin G/H synthase 1 (Homo sapiens, UniProt P23219); experiment: Inhibition of human COX1 expressed in african green monkey COS cells assessed as inhibition of arachidonic acid-stimulated PGE2 production by enzyme immunoassay; assay type: cell-based
# [4] = species on record: Rattus norvegicus; experiment: Antiinflammatory activity in Freund's complete adjuvant-induced rat inflammatory pain model assessed as change in weight bearing ability on inflamed paw pretreated 1 hr before and measured 6 hrs after FCA challenge; assay type: functional
# [5] = molecular target: T2, Prostaglandin G/H synthase 1; experiment: Inhibition of human COX1 expressed in african green monkey COS cells assessed as inhibition of arachidonic acid-stimulated PGE2 production upto 100 uM by enzyme immunoassay; assay type: cell-based
# In short: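 COS cells stably expressing human COX-1 were stimulated with arachidonic acid, and PGE2 production was measured. IC50 was taken as the concentration inhibiting PGE2 output.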
# T2 sequence (P23219 whole entry): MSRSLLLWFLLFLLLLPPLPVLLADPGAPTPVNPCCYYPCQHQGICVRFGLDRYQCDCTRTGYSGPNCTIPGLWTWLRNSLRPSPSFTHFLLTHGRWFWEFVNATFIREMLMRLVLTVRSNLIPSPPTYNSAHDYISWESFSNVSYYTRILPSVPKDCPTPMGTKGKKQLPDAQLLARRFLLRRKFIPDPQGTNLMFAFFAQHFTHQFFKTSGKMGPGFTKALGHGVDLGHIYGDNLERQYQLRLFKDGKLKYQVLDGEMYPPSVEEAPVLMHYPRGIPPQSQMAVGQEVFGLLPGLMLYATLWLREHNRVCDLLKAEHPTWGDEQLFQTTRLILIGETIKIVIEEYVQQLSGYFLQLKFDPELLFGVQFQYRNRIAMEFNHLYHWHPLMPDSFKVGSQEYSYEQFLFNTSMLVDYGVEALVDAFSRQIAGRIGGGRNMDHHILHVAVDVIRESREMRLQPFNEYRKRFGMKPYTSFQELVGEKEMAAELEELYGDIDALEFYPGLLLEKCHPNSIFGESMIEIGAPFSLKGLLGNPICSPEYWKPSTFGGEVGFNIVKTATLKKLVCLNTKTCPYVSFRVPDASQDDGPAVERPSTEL
Compound,IC50 [1] [nM],Ratio IC50 [2],IC50 [3] [nM],ED50 [4] [mg/kg],Activity [5]
Cn1cccc1Cc1ncc(-c2ccc(S(C)(=O)=O)cc2)c(-c2ccc(F)cc2)n1,23,284,6540,,
CS(=O)(=O)c1ccc(-c2cnc(CC3CCCCC3)nc2-c2ccc(F)cc2)cc1,12,247,2970,,
CS(=O)(=O)c1ccc(-c2cnc(Cc3ccccc3)[n+]([O-])c2-c2ccc(F)cc2)cc1,717,,,,
CS(=O)(=O)c1ccc(-c2cnc(Cc3ccccn3)nc2-c2ccc(F)cc2)cc1,6320,> 16,> 100000,,
CC(C)c1ncc(-c2ccc(S(C)(=O)=O)cc2)c(-c2ccc(F)cc2)n1,1140,8.8,10000,,
CS(=O)(=O)c1ccc(-c2cnc(Cc3ccc(F)cc3)nc2-c2ccc(F)cc2)cc1,277,> 361,> 100000,,
CS(=O)(=O)c1ccc(-c2cnc(CCc3ccccc3)nc2-c2ccc(F)cc2)cc1,5260,5.6,29400,,
CS(=O)(=O)c1ccc(-c2cnc(Cc3ccccc3)nc2-c2ccc(F)cc2)cc1,104,> 326,> 34000,,
CS(=O)(=O)c1ccc(-c2cnc(Nc3ccccc3)nc2-c2ccc(F)cc2)cc1,56,> 1780,> 100000,,
CS(=O)(=O)c1ccc(-c2cnc(Sc3ccccc3)nc2-c2ccc(F)cc2)cc1,> 7200,,> 100000,,
CS(=O)(=O)c1ccc(-c2cnc(Oc3ccccc3)nc2-c2ccc(F)cc2)cc1,> 4640,,> 100000,,
CS(=O)(=O)c1ccc(-c2cnc(C(O)c3ccccc3)nc2-c2ccc(F)cc2)cc1 (configuration not stated),57,,,1.6,inactive
CS(=O)(=O)c1ccc(-c2cnc(Cc3ccc(F)cc3F)nc2-c2ccc(F)cc2)cc1,114,> 457,> 52100,,
CS(=O)(=O)c1ccc(-c2cnc(Cc3ccccc3O)nc2-c2ccc(F)cc2)cc1,43,,,,
CS(=O)(=O)c1ccc(-c2cnc(NCc3ccccc3)nc2-c2ccc(F)cc2)cc1,686,> 145,> 100000,,
CN(c1ccccc1)c1ncc(-c2ccc(S(C)(=O)=O)cc2)c(-c2ccc(F)cc2)n1,85,51,4340,,
